Here are results for 16 compounds from PubChem BioAssay.

As usually defined, the viability is a read-out of living cells in per cent, often relative to untreated cells. The term inhibition denotes the drop in the measured response relative to a control, in per cent.

Assay [1] is described as follows: Her2 expression decrease, cell viability multiplex – SKBR3 breast tumor cells, AlphaScreen, ATP viability, primary screen (AID 461;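 active means Her2 level under about 52% in both replicate screens, with viability over 70% of control, limit read from the data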;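 on Her2 level: lower value means less Her2 protein in the cells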;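 on viability: percent of carrier control wells set as 100% viability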). The settings on record: SKBR3 Her2 protein level, 18-24 h, measured here: SKBR3 viability, ATP luminescence, at 10 µM. A general note: Bead proximity is the source of the signal in Alpha formats.
In assay [2] the target is Receptor tyrosine-protein kinase erbB-2 (Homo sapiens) (UniProt P04626). The description is as above. To be noted: 18-24 h, at 10 µM, stronger effect = lower value.
The nature of assay [3]: reduced viability of SK-BR-3 breast cancer cells – cell-based, 24 h, human, pilot screen (AID 572;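 active means viability at or below 10% of carrier control in both of two separate runs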;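 further: compound exposure lasted between 18 and 24 h rather than exactly 24 h; 100% = carrier-treated control wells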). To be noted: SK-BR-3 viability, CellTiter-Glo luminescence, at 10 µM, stronger effect = lower value. A general note: Cellular ATP, detected with luciferase, serves as a proxy for viable cell number.
The nature of assay [4]: HUVEC growth inhibition – cell-based, human, primary screen (AID 575;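 active means viability at or below 30% in both replicate assays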;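 further: 100% = median of untreated cell wells with 0.1% DMSO on each plate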). The settings on record: HUVEC proliferation, CellTiter-Glo luminescence, 72 h; at 10 µM; stronger effect = lower value. In outline:
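Test system: primary human umbilical vein endothelial cells; medium: endothelial basal medium with 2% FBS plus growth supplements; dosing: 10 µM compound only; times: 72 h treatment at 37 °C; signal: CTG luminescence; read-out: % viability relative to median vehicle-well signal on each plate; control set: vehicle and MePR control wells; plate: 384-well, collagen-coated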

Assay [5] in a line: H69AR cell proliferation blockers – human, duplicate replicates, primary screen (AID 580;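 active means viability at or under a set limit in both replicates, limit being median viability minus 3 SD, cut at about 48% in these data, passing the limit was not always enough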;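 further: 100% = mean luminescence of untreated wells and 0% = no signal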). To be noted: H69AR lung tumor cells viability, ATP luminescence, 72 h; at 10 µM; stronger effect = lower value.
A short description of assay [6]: MRP1 drug-resistance reversers in H69AR cells – cell-based, doxorubicin co-treatment, pilot screen (AID 601;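 active means viability loss from added drug above about 55%, and viability with drug at most 40%, in both replicates, limit read from the data, passing the limit was not always enough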). The settings on record: CellTiter-Glo, 72 h, at 10 µM; for differential viability (reversal): stronger effect = higher value.
Assay [7] in a line: yeast transport mutant growth inhibition pilot in 384-well plates, post-Golgi transport modulator project (AID 636; in the data active means inhibition above about 31%). To be noted: absorbance 615 nm, about 18 h, stronger effect = higher value.
Assay [8] is described as follows: growth suppression of yeast trafficking mutant, preliminary HTS, modulators of trafficking downstream of Golgi apparatus project, 1536-format plate, OD 615 nm (AID 637). To be noted: yeast transport mutant growth, absorbance 615 nm, 18 h; stronger effect = higher value.
Where [9] appears, read: H69AR cells + 2 uM doxorubicin, measured here: viability with 2 uM doxorubicin, stronger effect = lower value.
Setting [10] is: H69AR cells, compound alone cytotoxicity.

The source made the active and inactive calls. Unless noted, no stated cut-off is given here; in the data, active means inhibition above about 30%; inactive means the rest. Peptide text beside a SMILES is read from it. * marks the point of attachment. Boc = CC(C)(C)OC(=O)*

Chain of Receptor tyrosine-protein kinase erbB-2 (Homo sapiens) (P04626 whole entry, looked up): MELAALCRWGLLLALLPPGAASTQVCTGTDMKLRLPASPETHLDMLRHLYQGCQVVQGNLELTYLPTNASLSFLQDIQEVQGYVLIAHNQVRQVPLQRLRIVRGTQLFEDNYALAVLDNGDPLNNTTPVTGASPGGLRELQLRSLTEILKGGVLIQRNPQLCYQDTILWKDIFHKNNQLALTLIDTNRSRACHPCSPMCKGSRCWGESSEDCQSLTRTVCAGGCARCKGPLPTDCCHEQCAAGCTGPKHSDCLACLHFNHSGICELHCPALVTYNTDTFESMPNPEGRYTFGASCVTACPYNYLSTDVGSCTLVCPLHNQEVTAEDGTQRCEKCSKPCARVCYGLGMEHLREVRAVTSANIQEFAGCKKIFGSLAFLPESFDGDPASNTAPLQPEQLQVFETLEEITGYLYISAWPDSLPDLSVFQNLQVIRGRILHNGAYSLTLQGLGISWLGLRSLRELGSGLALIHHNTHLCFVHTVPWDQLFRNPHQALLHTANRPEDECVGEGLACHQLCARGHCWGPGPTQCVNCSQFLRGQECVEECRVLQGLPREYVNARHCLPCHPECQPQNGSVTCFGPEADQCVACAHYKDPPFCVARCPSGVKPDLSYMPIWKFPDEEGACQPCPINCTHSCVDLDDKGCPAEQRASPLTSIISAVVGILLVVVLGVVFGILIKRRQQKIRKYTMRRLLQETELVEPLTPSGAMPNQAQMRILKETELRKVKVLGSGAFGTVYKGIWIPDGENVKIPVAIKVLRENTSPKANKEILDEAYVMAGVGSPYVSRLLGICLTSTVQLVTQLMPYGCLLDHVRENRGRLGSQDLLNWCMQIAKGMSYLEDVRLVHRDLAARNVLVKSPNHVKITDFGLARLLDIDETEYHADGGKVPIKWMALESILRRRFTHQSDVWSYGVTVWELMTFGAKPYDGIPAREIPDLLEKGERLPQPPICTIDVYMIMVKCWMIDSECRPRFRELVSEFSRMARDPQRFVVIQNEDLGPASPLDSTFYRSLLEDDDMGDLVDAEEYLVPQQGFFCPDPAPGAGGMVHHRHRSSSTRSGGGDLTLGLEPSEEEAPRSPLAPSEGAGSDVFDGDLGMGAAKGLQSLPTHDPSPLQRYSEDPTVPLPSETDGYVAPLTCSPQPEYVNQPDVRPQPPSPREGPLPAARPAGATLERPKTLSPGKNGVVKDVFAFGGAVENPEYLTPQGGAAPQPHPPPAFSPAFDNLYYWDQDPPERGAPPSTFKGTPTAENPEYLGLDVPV

In the case of `OCCNCCCCOc1ccccc1F`, the viability was 84.5% in assay [1]; 84.5% (inactive) in assay [3]; 111% (inactive) in assay [4]; 102% (inactive) in assay [5]; 94.3% in assay [6] (setting [9]); 102% in assay [6] (setting [10]). Moreover, the Her2 level in assay [2] was 128% (inactive). The differential viability (reversal) in assay [6] (H69AR cells + 2 uM doxorubicin) was 8.07% (inactive). In addition, the inhibition in assay [7] is 2.69% (inactive); in assay [8], -8.17% (inactive).
As for `CC(=O)c1cccc(-n2nnnc2SCC(=O)N2CCCC2)c1`, the viability in assay [1] is 93.5%; in assay [3], 93.5% (inactive); in assay [4] it was 83.1% (inactive); in assay [5], 87.9% (inactive); in assay [6] (setting [9]), 90.7%; in assay [6] (setting [10]), 87.9%. Further, the Her2 level in assay [2] was 88% (inactive). Also, the differential viability (reversal) in assay [6] (H69AR cells + 2 uM doxorubicin) is -2.82% (inactive). For the same compound, the inhibition in assay [7] was -3.55% (inactive); in assay [8], -7.5% (inactive).
With `COC(=O)Nc1nnc(CCc2ccccc2)s1`, the viability is 115% in assay [1]; 115% (inactive) in assay [3]; 97.2% (inactive) in assay [4]; 95.2% (inactive) in assay [5]; 80.3% in assay [6] (setting [9]); 95.2% in assay [6] (setting [10]). In addition, the Her2 level in assay [2] is 97.5% (inactive). Further, the differential viability (reversal) in assay [6] (H69AR cells + 2 uM doxorubicin) is 14.9% (inactive). The inhibition was -7.07% (inactive) in assay [7] and 9.52% (inactive) in assay [8].
For the compound `C=CCn1c(SCC(=O)NC23CC4CC(CC(C4)C2)C3)nc(O)cc1=O`, the viability was 138% in assay [1]; 138% (inactive) in assay [3]; 91.4% (inactive) in assay [4]; 92.9% (inactive) in assay [5]; 92.2% in assay [6] (setting [9]); 92.9% in assay [6] (setting [10]). The Her2 level in assay [2] is 108% (inactive). Besides, the differential viability (reversal) in assay [6] (H69AR cells + 2 uM doxorubicin) is 0.68% (inactive). Moreover, the inhibition in assay [7] was -1.18% (inactive); in assay [8] it was -0.48% (inactive).
Consider `COc1ccccc1NC(=O)C1=C(C)Nc2nc(CCCO)nn2C1c1cccnc1` (stereo not given), for which the viability in assay [1] is 132%; in assay [3], 132% (inactive); in assay [4], 95.7% (inactive); in assay [5] it was 96.2% (inactive); in assay [6] (setting [9]), 85.2%; in assay [6] (setting [10]), 96.2%. For the same compound, the Her2 level in assay [2] is 94.5% (inactive). The differential viability (reversal) in assay [6] (H69AR cells + 2 uM doxorubicin) is 11% (inactive). In addition, the inhibition in assay [7] was -6.36% (inactive); in assay [8] it was -3.81% (inactive).
Take `O=C(c1cccnc1)N1CCc2ccccc21`: the viability in assay [1] is 74%; in assay [3] it was 74% (inactive); in assay [4], 88.1% (inactive); in assay [5] it was 95% (inactive); in assay [6] (setting [9]), 111%; in assay [6] (setting [10]), 95%. The Her2 level in assay [2] is 77.5% (inactive). In addition, the differential viability (reversal) in assay [6] (H69AR cells + 2 uM doxorubicin) was -16.3% (inactive). In addition, the results for the inhibition in assay [7] and in assay [8] were -5.68% (inactive) and -0.16% (inactive), respectively.
As for `O=C(NC1CCCCC1)N(Cc1ccccc1)Cc1ccco1`, the viability is 94.5% in assay [1]; 94.5% (inactive) in assay [3]; 101% (inactive) in assay [4]; 100% (inactive) in assay [5]; 97.3% in assay [6] (setting [9]); 100% in assay [6] (setting [10]). Further, the Her2 level in assay [2] is 98% (inactive). For the same compound, the differential viability (reversal) in assay [6] (H69AR cells + 2 uM doxorubicin) was 3.09% (inactive). The inhibition is 0.54% (inactive) in assay [7] and -3.11% (inactive) in assay [8].
For the compound `CCCn1c(O)c(CN2CCCC(C)C2)c(C)c(C#N)c1=O` (stereo not given), the viability is 102% in assay [1]; 102% (inactive) in assay [3]; 86.8% (inactive) in assay [4]; 107% (inactive) in assay [5]; 92.2% in assay [6] (setting [9]); 107% in assay [6] (setting [10]). Moreover, in assay [2], the Her2 level was 87.5% (inactive). In addition, in assay [6] (H69AR cells + 2 uM doxorubicin), the differential viability (reversal) was 15.3% (inactive). In addition, the inhibition in assay [7] was -5.87% (inactive); in assay [8], 5.32% (inactive).
`CCCCOCP(=O)(CCCC)COCCCC`: the viability in assay [1] is 92.5%; in assay [3] it was 92.5% (inactive); in assay [4], 95.3% (inactive); in assay [5], 94.1% (inactive); in assay [6] (setting [9]), 88.8%; in assay [6] (setting [10]), 94.1%. In assay [2], the Her2 level is 91.5% (inactive). In addition, the differential viability (reversal) in assay [6] (H69AR cells + 2 uM doxorubicin) was 5.32% (inactive). Further, the figures for the inhibition in assay [7] and in assay [8] were -3.12% (inactive) and -0.98% (inactive), respectively.
For the compound `O=S(=O)(c1cccs1)N1CCN(C/C=C/c2ccccc2)CC1`, the viability in assay [1] is 101%; in assay [3] it was 101% (inactive); in assay [4], 83.3% (inactive); in assay [5], 82.9% (inactive); in assay [6] (setting [9]), 81.4%; in assay [6] (setting [10]), 82.9%. The Her2 level in assay [2] is 91.5% (inactive). Also, in assay [6] (H69AR cells + 2 uM doxorubicin), the differential viability (reversal) was 1.57% (inactive). Besides, the values for the inhibition in assay [7] and in assay [8] were -3.73% (inactive) and 2.1% (inactive), respectively.
For the compound `N#Cc1c(NC(NC(=O)c2ccco2)C(=O)c2ccccc2)sc2c1CCCC2` (stereo not given), the viability in assay [1] is 86.5%; in assay [3], 86.5% (inactive); in assay [4], 70.7% (inactive); in assay [5], 86.4% (inactive); in assay [6] (setting [9]), 92.8%; in assay [6] (setting [10]), 86.4%. The Her2 level in assay [2] is 73.5% (inactive). Moreover, the differential viability (reversal) in assay [6] (H69AR cells + 2 uM doxorubicin) is -6.42% (inactive). For the same compound, the inhibition is 80.4% (active) in assay [7] and 18% (inactive) in assay [8].
`Cc1ccc(S(=O)(=O)NCCC(=O)OCn2nnc3ccccc3c2=O)cc1`: the viability in assay [1] is 95.5%; in assay [3] it was 95.5% (inactive); in assay [4], 83.8% (inactive); in assay [5], 95.1% (inactive); in assay [6] (setting [9]) it was 108%; in assay [6] (setting [10]), 95.1%. The Her2 level in assay [2] was 82.5% (inactive). Also, in assay [6] (H69AR cells + 2 uM doxorubicin), the differential viability (reversal) was -13.1% (inactive). Moreover, the values for the inhibition in assay [7] and in assay [8] were -2.37% (inactive) and 1.27% (inactive), respectively.
As for `CC(C)(C)OC(=O)N1CCCC1C(=O)NC(Cc1ccccc1)C(=O)O` (stereo not drawn) (Boc-Pro-Phe-OH; configuration not given here), the viability in assay [1] is 116%; in assay [3], 116% (inactive); in assay [4], 96.1% (inactive); in assay [5] it was 104% (inactive); in assay [6] (setting [9]) it was 95.2%; in assay [6] (setting [10]), 104%. For the same compound, in assay [2], the Her2 level is 102% (inactive). In addition, the differential viability (reversal) in assay [6] (H69AR cells + 2 uM doxorubicin) was 8.93% (inactive). Also, the inhibition in assay [7] is -4.59% (inactive); in assay [8], 0.48% (inactive).
In the case of `CN(Cc1ccccc1)C(=O)CNC(=O)Cn1cnc2ccccc2c1=O`, the viability is 100% in assay [1]; 100% (inactive) in assay [3]; 91.9% (inactive) in assay [4]; 100% (inactive) in assay [5]; 90.8% in assay [6] (setting [9]); 100% in assay [6] (setting [10]). In assay [2], the Her2 level was 83% (inactive). Besides, the differential viability (reversal) in assay [6] (H69AR cells + 2 uM doxorubicin) is 9.23% (inactive). The inhibition was -3.11% (inactive) in assay [7] and -5.71% (inactive) in assay [8].
For `CC(C)N1C(=O)C2C(C(=O)NC3CCCCC3)C3C=CC2(O3)C1C(=O)NC1CCCC1` (stereo not given), the viability in assay [1] was 94.5%; in assay [3] it was 94.5% (inactive); in assay [4] it was 107% (inactive); in assay [5], 109% (inactive); in assay [6] (setting [9]), 93.5%; in assay [6] (setting [10]), 109%. Moreover, in assay [2], the Her2 level was 87% (inactive). In addition, the differential viability (reversal) in assay [6] (H69AR cells + 2 uM doxorubicin) is 15.9% (inactive). Also, the inhibition is -4.67% (inactive) in assay [7] and -1.11% (inactive) in assay [8].
On to `CCOC(=O)N1CCN(C(=O)CCc2c(C)nc3c(c(C)nn3-c3ccc(C)c(C)c3)c2C)CC1`, for which the viability in assay [1] was 92%; in assay [3] it was 92% (inactive); in assay [4], 82% (inactive); in assay [5], 86.2% (inactive); in assay [6] (setting [9]) it was 80%; in assay [6] (setting [10]), 86.2%. Moreover, the Her2 level in assay [2] was 88.5% (inactive). The differential viability (reversal) in assay [6] (H69AR cells + 2 uM doxorubicin) is 6.21% (inactive). For the same compound, the figures for the inhibition in assay [7] and in assay [8] were -1.71% (inactive) and -7.64% (inactive), respectively.
